Source: ChEMBL document CHEMBL1955766, “Structure guided development of novel thymidine mimetics targeting Pseudomonas aeruginosa thymidylate kinase: from hit to lead generation” (J Med Chem, 2012)

How the values were obtained:
[1] = tested on: Pseudomonas aeruginosa; test: Antibacterial activity against […], MexXY, MeyZ efflux pump- knock out Pseudomonas aeruginosa PAO280; format: functional
[2] = tested on: Pseudomonas aeruginosa; test: Antibacterial activity against Pseudomonas aeruginosa PAO1; format: functional
[3] = Inhibition of Pseudomonas aeruginosa thymidylate kinase expressed in Escherichia coli BL21 (DE3) cells assessed as phosphorylation of dTMP to dTDP after 20 mins by spectrophotometric analysis
Summary of the method: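 PaTMK from pET15b in E. coli BL21 DE3, purified by HisTrap and Superdex 200, used at 40 nM. dTDP formation was coupled via PK/LDH/NDP kinase to NADH oxidation (A340) over 20 min at 25 °C.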

[4] = tested on: BL21-DE3; test: Ratio of dFTM IC50 to compound IC50 for Pseudomonas aeruginosa thymidylate kinase expressed in Escherichia coli BL21 (DE3) cells assessed as phosphorylation of TMP to dTDP after 20 mins by spectrophotometric analysis
Summary of the method: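 His-tagged P. aeruginosa TMK expressed in E. coli BL21(DE3) and purified (Ni affinity, gel filtration). TMK diluted in buffer; 40 nM enzyme. Coupled PK/LDH/NDP kinase read-out: 2 mM ATP, 54 μM TMP, 2 mM PEP, 0.22 mM NADH, 40 mM HEPES pH 8.0, 80 mM KCl, 1.6 mM MgCl2. A340 decrease followed 20 min at 25 °C. Twenty 1.67-fold dilutions from 200 or 100 μM final. Initial rates relative to EDTA and enzyme-alone controls. IC50 ratio versus reference inhibitor.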

[5] = target: T1, Thymidylate kinase (Homo sapiens) (UniProt P23919); test: Inhibition of human thymidylate kinase using dTMP as substrate at 200 uM after 30 mins by fluorescence analysis
T1 sequence (whole entry): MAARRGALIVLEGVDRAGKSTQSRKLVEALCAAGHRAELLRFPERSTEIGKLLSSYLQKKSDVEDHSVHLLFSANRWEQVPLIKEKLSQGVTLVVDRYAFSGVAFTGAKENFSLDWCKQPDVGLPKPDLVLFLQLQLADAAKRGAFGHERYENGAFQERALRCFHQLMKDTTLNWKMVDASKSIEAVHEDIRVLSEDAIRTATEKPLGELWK
Summary of the method: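 Inhibitor range 0.39–200 μM. Reaction runs 2 min at room temperature, then ADP-detection reagents for 30 min. Read-out is fluorescence at ex 485/em 535 nm. Percent inhibition is corrected using no-enzyme and 5 μM ADP interference controls.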

[6] = target: T2, Thymidylate kinase (Homo sapiens, UniProt P23919); test: Inhibition of human thymidylate kinase using dTMP as substrate after 30 mins by fluorescence analysis
T2 sequence (P23919 whole entry): T1 sequence (whole entry)

[7] = Selectivity ratio of IC50 for human thymidylate kinase to IC50 for Pseudomonas aeruginosa thymidylate kinase
Summary of the method: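 Compound tested at 0.39–200 μM. Reaction 2 min at room temperature, then ADP detection reagents 30 min. Fluorescence read at ex 485/em 535 nm, corrected using 5 μM ADP interference controls and no-enzyme controls. Result is the ratio against the PaTMK coupled-assay IC50.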

Row | Compound | MIC [1] [µg/mL] | MIC [2] [µg/mL] | IC50 [3] [µM] | Ratio IC50 [4] | inhibition [5] [%] | IC50 [6] [µM] | Ratio IC50 [7]
1 | Cl.Cn1c(=O)[nH]c2ncc(-c3cccc(C(=O)NCCCc4cccc(CN)c4)c3)cc21 | > 256 | > 256 | 2.2 | – | – | – | –
2 | Cn1c(=O)[nH]c2ncc(-c3ccc(C(N)=O)cc3)cc21 | > 256 | > 256 | > 200 | – | – | – | –
3 | Cn1c(=O)[nH]c2ncc(-c3cccc(C(=O)NCCO)c3)cc21 | > 256 | > 256 | 2.6 | – | – | – | –
4 | Cn1c(=O)[nH]c2ncc(-c3cccc(C(=O)NCCc4nc5ccccc5[nH]4)c3)cc21 | > 256 | > 256 | 3 | – | – | – | –
5 | Cn1c(=O)[nH]c2ncc(-c3cccc(C(=O)NCCCC4CCCC4)c3)cc21 | > 256 | > 256 | 0.81 | – | – | – | –
6 | Cn1c(=O)[nH]c2ncc(-c3cccc(C(=O)NCC(Cc4ccccc4)C(=O)O)c3)cc21 (racemic) | > 256 | > 256 | 0.25 | – | – | – | –
7 | Cl.Cn1c(=O)[nH]c2ncc(-c3ccc(CN)cc3)cc21 | > 256 | > 256 | 4.9 | – | – | – | –
8 | Cn1c(=O)[nH]c2ncc(-c3ccncc3)cc21 | > 256 | > 256 | 152 | – | – | – | –
9 | Cn1c(=O)[nH]c2ncc(-c3cccc(C(=O)NCC#N)c3)cc21 | > 256 | > 256 | 2.1 | – | – | – | –
10 | Cn1c(=O)[nH]c2ncc(-c3cccc(O)c3)cc21 | > 256 | > 256 | 11 | – | – | – | –
11 | Cn1c(=O)[nH]c2ncc(-c3cccc(C(=O)NCCCc4c[nH]cn4)c3)cc21 | > 256 | > 256 | 0.99 | – | – | – | –
12 | Cn1c(=O)[nH]c2ncc(-c3cccc(C(=O)NCc4ccccc4)c3)cc21 | > 256 | > 256 | 1 | – | – | – | –
13 | Cn1c(=O)[nH]c2ncc(-c3cccc(C(=O)NCCCc4c[nH]c5ccccc45)c3)cc21 | > 256 | > 256 | 0.2 | – | – | – | –
14 | Cn1c(=O)[nH]c2ncc(-c3cccc(C(=O)NCc4nc5ccccc5[nH]4)c3)cc21 | > 256 | > 256 | 68 | – | – | – | –
15 | Cn1c(=O)[nH]c2ncc(-c3cccc(C(N)=O)c3)cc21 | > 256 | > 256 | – | 60 | 12 | > 200 | –
16 | Cn1c(=O)[nH]c2ncc(-c3cccc(C(=O)NCCS(=O)(=O)O)c3)cc21 | > 256 | > 256 | 1.3 | – | – | – | –
17 | CC(=O)Nc1cccc(-c2cnc3[nH]c(=O)n(C)c3c2)c1 | > 256 | > 256 | 3.4 | – | – | – | –
18 | CNC(=O)c1cccc(-c2cnc3[nH]c(=O)n(C)c3c2)c1 | > 256 | > 256 | 2.2 | – | – | – | –
19 | Cc1cn([C@H]2C[C@H](O)[C@@H](CF)O2)c(=O)[nH]c1=O | > 256 | > 256 | – | – | – | – | –
20 | Cn1c(=O)[nH]c2ncc(-c3cccc(C(=O)NCCCc4ccc(C(F)(F)F)cc4)c3)cc21 | > 256 | > 256 | 0.16 | – | 55 | 124 | > 1000
21 | Cn1c(=O)[nH]c2ncc(-c3cccc(C(=O)NCCc4ccncc4)c3)cc21 | > 256 | > 256 | 2 | – | – | – | –
22 | CC(NC(=O)c1cccc(-c2cnc3[nH]c(=O)n(C)c3c2)c1)C(=O)O (centres undefined) | > 256 | > 256 | 5 | – | – | – | –
23 | Cn1c(=O)[nH]c2ncc(-c3cccc(C(=O)NCCCN4CCOCC4)c3)cc21 | > 256 | > 256 | 5.8 | – | – | – | –
24 | Cn1c(=O)[nH]c2ncc(-c3cccc(C(=O)NCC(=O)O)c3)cc21 | > 256 | > 256 | 0.88 | – | – | – | –
25 | Cn1c(=O)[nH]c2ncc(-c3cccc(F)c3)cc21 | > 256 | > 256 | > 200 | – | – | – | –
26 | Cn1c(=O)[nH]c2ncc(-c3cccc(C(=O)NCC(N)=O)c3)cc21 | > 256 | > 256 | 0.88 | – | – | – | –

Row | Compound | MIC [1] [µg/mL] | MIC [2] [µg/mL] | IC50 [3] [µM] | Ratio IC50 [4] | inhibition [5] [%] | IC50 [6] [µM] | Ratio IC50 [7]
27 | Cn1c(=O)[nH]c2ncc(-c3ccccc3)cc21 | > 256 | > 256 | – | – | 17 | > 200 | –
28 | Cn1c(=O)[nH]c2ncc(-c3cccc(C(=O)NC(CCc4ccccc4)C(=O)O)c3)cc21 (racemic) | > 256 | > 256 | 12 | – | – | – | –
29 | Cn1c(=O)[nH]c2ncc(-c3cccc(C(=O)NCCc4c[nH]cn4)c3)cc21 | > 256 | > 256 | 2.3 | – | – | – | –
30 | CC(=O)c1cccc(-c2cnc3[nH]c(=O)n(C)c3c2)c1 | > 256 | > 256 | 13 | – | – | – | –
31 | CN(C)C(=O)c1cccc(-c2cnc3[nH]c(=O)n(C)c3c2)c1 | > 256 | > 256 | 104 | – | – | – | –
32 | Cn1c(=O)[nH]c2ncc(-c3ccc(O)cc3)cc21 | > 256 | > 256 | 21 | – | – | – | –
33 | Cn1c(=O)[nH]c2ncc(-c3cccc(C(=O)NCCCc4cccc(C(=O)O)c4)c3)cc21 | > 256 | > 256 | 2.4 | – | – | – | –
34 | Cn1c(=O)[nH]c2ncc(-c3cccc(C(=O)NCCCc4cccnc4)c3)cc21 | > 256 | > 256 | 0.51 | – | – | – | –
35 | Cn1c(=O)[nH]c2ncc(-c3cccc(N)c3)cc21 | > 256 | > 256 | 63 | – | – | – | –
36 | Cn1c(=O)[nH]c2ncc(-c3cccnc3)cc21 | > 256 | > 256 | 66 | – | – | – | –
37 | Cn1c(=O)[nH]c2ncc(-c3cccc(C(=O)NCc4ccccn4)c3)cc21 | > 256 | > 256 | 6.2 | – | – | – | –
38 | Cn1c(=O)[nH]c2ncc(-c3cccc(C(=O)NCCC(=O)O)c3)cc21 | > 256 | > 256 | 2.6 | – | – | – | –
39 | Cn1c(=O)[nH]c2ncc(-c3cccc(C(=O)NCCCc4ccc(C(=O)O)cc4)c3)cc21 | > 256 | > 256 | 2.7 | – | – | – | –
40 | Cl.Cn1c(=O)[nH]c2ncc(-c3cccc(C(=O)NCCN)c3)cc21 | > 256 | > 256 | 3.2 | – | – | – | –
41 | Cl.Cn1c(=O)[nH]c2ncc(-c3cccc(C(=O)NCCCc4ccc(CN)cc4)c3)cc21 | > 256 | > 256 | 3.2 | – | – | – | –
42 | Cn1c(=O)[nH]c2ncc(-c3cccc(CO)c3)cc21 | > 256 | > 256 | 37 | – | – | – | –
43 | Cn1c(=O)[nH]c2ncc(-c3cccc(C#N)c3)cc21 | > 256 | > 256 | > 200 | – | – | – | –
44 | COC(=O)c1ccccc1CCCNC(=O)c1cccc(-c2cnc3[nH]c(=O)n(C)c3c2)c1 | > 256 | > 256 | 0.37 | – | – | – | –
45 | Cn1c(=O)[nH]c2ncc(-c3cccc(C(=O)NCCCc4ccccc4)c3)cc21 | > 256 | > 256 | 0.12 | – | 43 | > 200 | > 1000
46 | Cn1c(=O)[nH]c2ncc(-c3cccc(C(=O)NCCCc4ccccc4C(=O)O)c3)cc21 | > 256 | > 256 | 2 | – | – | – | –
47 | Cn1c(=O)[nH]c2ncc(-c3cccc(S(N)(=O)=O)c3)cc21 | > 256 | > 256 | > 200 | – | – | – | –
48 | Cn1c(=O)[nH]c2ncc(-c3cccc(C(=O)NCCc4ccccc4)c3)cc21 | > 256 | > 256 | 2.9 | – | – | – | –
49 | Cn1c(=O)[nH]c2ncc(-c3cncnc3)cc21 | > 256 | > 256 | > 200 | – | – | – | –
50 | Cn1c(=O)[nH]c2ncc(-c3cccc(C(=O)NCCCc4ccc(F)cc4)c3)cc21 | > 256 | > 256 | 0.12 | – | 58 | 123 | > 1000
51 | Cl.Cn1c(=O)[nH]c2ncc(-c3cccc(CN)c3)cc21 | > 256 | > 256 | > 200 | – | – | – | –
